Measurements from ChEMBL document CHEMBL1681705, “Optimisation of ITK inhibitors through successive iterative design cycles” (Bioorg Med Chem Lett, 2011).

Legend:
[1] = biological target: T1, Ephrin type-A receptor 1 (Homo sapiens) (UniProt P21709); assay: Inhibition of EphA1 at 0.1 uM; values are per cent of control
T1 sequence (whole entry): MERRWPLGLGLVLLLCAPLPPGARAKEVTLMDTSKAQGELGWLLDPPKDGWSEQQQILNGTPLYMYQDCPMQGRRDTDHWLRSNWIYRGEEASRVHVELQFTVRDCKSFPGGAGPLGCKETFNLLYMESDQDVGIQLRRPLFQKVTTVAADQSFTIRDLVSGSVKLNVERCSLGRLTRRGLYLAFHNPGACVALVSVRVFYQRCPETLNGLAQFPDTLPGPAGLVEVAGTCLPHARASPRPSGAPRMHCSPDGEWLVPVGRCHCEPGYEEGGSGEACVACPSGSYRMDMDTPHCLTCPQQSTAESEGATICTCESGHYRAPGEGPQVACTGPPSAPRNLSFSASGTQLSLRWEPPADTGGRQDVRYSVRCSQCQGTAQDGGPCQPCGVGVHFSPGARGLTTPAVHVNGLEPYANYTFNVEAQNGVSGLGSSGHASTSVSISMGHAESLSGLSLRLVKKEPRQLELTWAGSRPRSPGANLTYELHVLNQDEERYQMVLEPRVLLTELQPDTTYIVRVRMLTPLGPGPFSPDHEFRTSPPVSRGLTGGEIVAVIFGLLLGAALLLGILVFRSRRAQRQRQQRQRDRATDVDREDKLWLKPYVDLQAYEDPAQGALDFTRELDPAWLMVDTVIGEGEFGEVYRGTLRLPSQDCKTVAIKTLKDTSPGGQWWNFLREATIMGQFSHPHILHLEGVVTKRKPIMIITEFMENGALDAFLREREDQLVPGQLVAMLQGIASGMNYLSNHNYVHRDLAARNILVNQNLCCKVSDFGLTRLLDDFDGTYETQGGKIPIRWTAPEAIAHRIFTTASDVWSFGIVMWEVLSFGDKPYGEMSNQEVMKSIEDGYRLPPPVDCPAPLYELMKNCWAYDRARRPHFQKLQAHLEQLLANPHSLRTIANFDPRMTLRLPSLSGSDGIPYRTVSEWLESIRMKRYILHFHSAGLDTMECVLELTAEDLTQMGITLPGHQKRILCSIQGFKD

[2] = biological target: Tyrosine-protein kinase Fes/Fps (Homo sapiens) (UniProt P07332); assay: Inhibition of Fes at 1 uM; values are per cent of control
[3] = biological target: Platelet-derived growth factor receptor beta (Homo sapiens) (UniProt P09619); assay: Inhibition of PDGFRbeta at 1 uM
Method in brief: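 Single-point screen within a 108-kinase selectivity panel. Each kinase was tested with inhibitor at 0.1 and 1.0 micromolar, and activity was recorded as percent inhibition.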

[4] = biological target: Hepatocyte growth factor receptor (Homo sapiens) (UniProt P08581); assay: Inhibition of Met at 0.1 uM; values are per cent of control
[5] = biological target: Mitogen-activated protein kinase 8 (Homo sapiens) (UniProt P45983); assay: Inhibition of JNK1a1 at 1 uM
Method in brief: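 Single-point profiling in a panel of 108 kinases. Each selected inhibitor was tested at two concentrations, 0.1 and 1.0 micromolar. Values are reported as inhibition at each concentration.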

[6] = biological target: BDNF/NT-3 growth factors receptor (Homo sapiens) (UniProt Q16620); assay: Inhibition of TrkB at 1 uM; values are per cent of control
BDNF/NT-3 growth factors receptor (Homo sapiens), sequence (Q16620 32-822 limits assumed): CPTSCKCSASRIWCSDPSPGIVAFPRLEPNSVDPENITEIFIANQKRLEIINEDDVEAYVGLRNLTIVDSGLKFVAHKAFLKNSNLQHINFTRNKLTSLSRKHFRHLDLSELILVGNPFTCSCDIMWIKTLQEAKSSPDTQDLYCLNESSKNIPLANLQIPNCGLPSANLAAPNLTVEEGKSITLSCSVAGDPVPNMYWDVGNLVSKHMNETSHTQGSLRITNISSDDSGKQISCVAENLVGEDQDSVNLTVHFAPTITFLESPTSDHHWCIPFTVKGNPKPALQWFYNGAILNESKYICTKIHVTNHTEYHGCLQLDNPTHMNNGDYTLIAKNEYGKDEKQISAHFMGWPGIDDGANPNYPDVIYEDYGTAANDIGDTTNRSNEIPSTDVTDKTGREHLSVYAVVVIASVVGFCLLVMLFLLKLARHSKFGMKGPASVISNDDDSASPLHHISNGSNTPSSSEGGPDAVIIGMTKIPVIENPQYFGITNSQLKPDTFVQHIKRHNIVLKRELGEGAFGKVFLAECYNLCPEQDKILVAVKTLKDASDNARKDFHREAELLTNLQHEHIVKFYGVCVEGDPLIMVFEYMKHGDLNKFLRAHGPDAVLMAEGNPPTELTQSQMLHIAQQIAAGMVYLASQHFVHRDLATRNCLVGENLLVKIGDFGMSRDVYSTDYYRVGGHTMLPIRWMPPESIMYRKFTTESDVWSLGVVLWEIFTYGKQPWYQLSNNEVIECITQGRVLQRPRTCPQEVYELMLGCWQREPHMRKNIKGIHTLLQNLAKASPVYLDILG

[7] = biological target: Receptor-type tyrosine-protein kinase FLT3 (Homo sapiens) (UniProt P36888); assay: Inhibition of Flt3 at 0.1 uM; values are per cent of control
Receptor-type tyrosine-protein kinase FLT3 (Homo sapiens), sequence (P36888 whole entry): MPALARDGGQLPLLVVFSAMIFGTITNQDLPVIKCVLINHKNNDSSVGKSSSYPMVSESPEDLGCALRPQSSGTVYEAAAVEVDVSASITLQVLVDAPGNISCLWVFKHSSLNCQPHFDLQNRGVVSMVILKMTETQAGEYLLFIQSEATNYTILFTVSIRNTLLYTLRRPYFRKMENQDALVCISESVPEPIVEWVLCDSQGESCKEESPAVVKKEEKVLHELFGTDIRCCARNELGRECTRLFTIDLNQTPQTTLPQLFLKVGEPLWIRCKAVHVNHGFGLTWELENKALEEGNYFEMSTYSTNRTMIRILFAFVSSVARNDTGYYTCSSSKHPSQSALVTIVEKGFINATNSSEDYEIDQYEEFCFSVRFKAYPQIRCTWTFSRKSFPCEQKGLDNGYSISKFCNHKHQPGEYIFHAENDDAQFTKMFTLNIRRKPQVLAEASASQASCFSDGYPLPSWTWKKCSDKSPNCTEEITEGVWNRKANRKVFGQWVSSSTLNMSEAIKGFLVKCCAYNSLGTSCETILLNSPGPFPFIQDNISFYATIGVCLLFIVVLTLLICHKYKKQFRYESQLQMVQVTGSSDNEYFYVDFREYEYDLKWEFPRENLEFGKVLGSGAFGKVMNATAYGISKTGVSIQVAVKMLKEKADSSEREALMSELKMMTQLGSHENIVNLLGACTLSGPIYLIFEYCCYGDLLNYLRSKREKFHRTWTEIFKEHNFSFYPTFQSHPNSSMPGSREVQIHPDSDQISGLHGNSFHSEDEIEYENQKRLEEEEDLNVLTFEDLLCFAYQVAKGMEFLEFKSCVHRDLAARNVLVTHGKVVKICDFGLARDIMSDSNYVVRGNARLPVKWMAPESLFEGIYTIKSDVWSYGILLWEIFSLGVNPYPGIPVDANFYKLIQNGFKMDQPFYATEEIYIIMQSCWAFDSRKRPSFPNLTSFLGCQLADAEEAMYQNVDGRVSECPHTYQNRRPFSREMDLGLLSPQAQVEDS

[8] = Inhibition of MAPK2 at 0.1 uM; settings: values are per cent of control
[9] = biological target: Insulin receptor (Homo sapiens) (UniProt P06213); assay: Inhibition of IR at 0.1 uM; values are per cent of control
[10] = biological target: Receptor-interacting serine/threonine-protein kinase 2 (Homo sapiens) (UniProt O43353); assay: Inhibition of RIPK2 at 1 uM; values are per cent of control
[11] = biological target: High affinity nerve growth factor receptor (Homo sapiens) (UniProt P04629); assay: Inhibition of TrkA at 0.1 uM; values are per cent of control
[12] = biological target: Epidermal growth factor receptor (Homo sapiens) (UniProt P00533); assay: Inhibition of EGFR at 0.1 uM; values are per cent of control
[13] = biological target: Tyrosine-protein kinase HCK (Homo sapiens) (UniProt P08631); assay: Inhibition of Hck at 0.1 uM; values are per cent of control
[14] = biological target: Tyrosine-protein kinase Yes (Homo sapiens) (UniProt P07947); assay: Inhibition of Yes at 0.1 uM; values are per cent of control
[15] = biological target: RAC-alpha serine/threonine-protein kinase (Homo sapiens) (UniProt P31749); assay: Inhibition of PKBalpha at 1 uM; values are per cent of control
[16] = biological target: Serine/threonine-protein kinase pim-1 (Homo sapiens) (UniProt P11309); assay: Inhibition of Pim-1 at 0.1 uM; values are per cent of control
[17] = biological target: Tyrosine-protein kinase CSK (Homo sapiens) (UniProt P41240); assay: Inhibition of CSK at 0.1 uM; values are per cent of control
[18] = biological target: Protein-tyrosine kinase 2-beta (Homo sapiens) (UniProt Q14289); assay: Inhibition of Pyk2 at 1 uM; values are per cent of control
Protein-tyrosine kinase 2-beta (Homo sapiens), sequence (Q14289 whole entry, looked up): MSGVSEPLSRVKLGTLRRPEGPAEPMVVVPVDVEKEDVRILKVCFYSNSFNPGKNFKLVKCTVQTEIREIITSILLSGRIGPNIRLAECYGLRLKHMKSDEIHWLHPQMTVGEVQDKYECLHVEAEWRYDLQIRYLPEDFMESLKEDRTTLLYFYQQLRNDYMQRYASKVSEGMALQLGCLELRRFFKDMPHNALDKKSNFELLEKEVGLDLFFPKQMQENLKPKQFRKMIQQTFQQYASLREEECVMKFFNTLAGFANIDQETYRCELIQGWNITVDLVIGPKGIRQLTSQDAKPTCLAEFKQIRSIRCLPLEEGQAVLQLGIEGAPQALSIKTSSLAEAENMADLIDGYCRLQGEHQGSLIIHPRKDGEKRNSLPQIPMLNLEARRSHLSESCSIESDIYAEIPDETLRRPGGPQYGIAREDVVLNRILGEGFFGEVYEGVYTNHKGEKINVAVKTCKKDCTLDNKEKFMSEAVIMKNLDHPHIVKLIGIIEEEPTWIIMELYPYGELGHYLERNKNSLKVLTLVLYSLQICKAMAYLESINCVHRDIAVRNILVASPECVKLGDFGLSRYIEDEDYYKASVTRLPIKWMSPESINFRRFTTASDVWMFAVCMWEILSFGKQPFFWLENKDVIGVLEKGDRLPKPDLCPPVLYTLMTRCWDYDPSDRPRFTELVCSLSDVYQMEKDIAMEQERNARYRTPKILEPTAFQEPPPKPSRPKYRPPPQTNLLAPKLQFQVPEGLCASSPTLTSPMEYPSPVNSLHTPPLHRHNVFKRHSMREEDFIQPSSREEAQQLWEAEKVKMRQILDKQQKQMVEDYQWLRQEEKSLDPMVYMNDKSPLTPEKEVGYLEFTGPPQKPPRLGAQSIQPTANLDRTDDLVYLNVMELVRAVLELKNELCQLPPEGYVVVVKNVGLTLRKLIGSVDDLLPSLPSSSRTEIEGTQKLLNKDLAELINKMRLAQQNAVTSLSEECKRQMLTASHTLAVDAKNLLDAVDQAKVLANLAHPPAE

[19] = biological target: Protein kinase C theta type (Homo sapiens) (UniProt Q04759); assay: Inhibition of PKCtheta at 1 uM; values are per cent of control
Protein kinase C theta type (Homo sapiens), sequence (Q04759 whole entry, looked up): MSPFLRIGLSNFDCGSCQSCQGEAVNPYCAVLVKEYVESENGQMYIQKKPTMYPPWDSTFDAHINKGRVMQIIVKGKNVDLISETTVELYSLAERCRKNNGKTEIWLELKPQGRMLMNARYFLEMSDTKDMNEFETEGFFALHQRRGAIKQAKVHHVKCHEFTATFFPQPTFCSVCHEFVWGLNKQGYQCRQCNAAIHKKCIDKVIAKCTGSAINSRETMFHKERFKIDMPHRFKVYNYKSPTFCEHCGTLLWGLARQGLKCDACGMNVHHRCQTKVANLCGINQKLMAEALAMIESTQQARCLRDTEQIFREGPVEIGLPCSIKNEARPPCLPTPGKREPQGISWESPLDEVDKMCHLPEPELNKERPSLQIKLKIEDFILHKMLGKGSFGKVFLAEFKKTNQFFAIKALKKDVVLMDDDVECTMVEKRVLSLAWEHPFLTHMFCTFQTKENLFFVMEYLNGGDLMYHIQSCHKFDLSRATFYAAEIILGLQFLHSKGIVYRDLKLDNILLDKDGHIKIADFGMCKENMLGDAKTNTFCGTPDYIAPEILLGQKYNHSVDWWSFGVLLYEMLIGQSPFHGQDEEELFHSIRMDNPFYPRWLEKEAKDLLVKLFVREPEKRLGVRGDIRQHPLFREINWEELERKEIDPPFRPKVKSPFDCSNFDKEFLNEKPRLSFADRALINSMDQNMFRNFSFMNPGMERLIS

[20] = biological target: Protein kinase C theta type (Homo sapiens) (UniProt Q04759); assay: Inhibition of PKCtheta at 0.1 uM; values are per cent of control
[21] = biological target: Tyrosine-protein kinase Fyn (Homo sapiens) (UniProt P06241); assay: Inhibition of Fyn at 0.1 uM; values are per cent of control
[22] = biological target: Vascular endothelial growth factor receptor 2 (Homo sapiens) (UniProt P35968); assay: Inhibition of KDR at 1 uM; values are per cent of control
Vascular endothelial growth factor receptor 2 (Homo sapiens), sequence (P35968 whole entry): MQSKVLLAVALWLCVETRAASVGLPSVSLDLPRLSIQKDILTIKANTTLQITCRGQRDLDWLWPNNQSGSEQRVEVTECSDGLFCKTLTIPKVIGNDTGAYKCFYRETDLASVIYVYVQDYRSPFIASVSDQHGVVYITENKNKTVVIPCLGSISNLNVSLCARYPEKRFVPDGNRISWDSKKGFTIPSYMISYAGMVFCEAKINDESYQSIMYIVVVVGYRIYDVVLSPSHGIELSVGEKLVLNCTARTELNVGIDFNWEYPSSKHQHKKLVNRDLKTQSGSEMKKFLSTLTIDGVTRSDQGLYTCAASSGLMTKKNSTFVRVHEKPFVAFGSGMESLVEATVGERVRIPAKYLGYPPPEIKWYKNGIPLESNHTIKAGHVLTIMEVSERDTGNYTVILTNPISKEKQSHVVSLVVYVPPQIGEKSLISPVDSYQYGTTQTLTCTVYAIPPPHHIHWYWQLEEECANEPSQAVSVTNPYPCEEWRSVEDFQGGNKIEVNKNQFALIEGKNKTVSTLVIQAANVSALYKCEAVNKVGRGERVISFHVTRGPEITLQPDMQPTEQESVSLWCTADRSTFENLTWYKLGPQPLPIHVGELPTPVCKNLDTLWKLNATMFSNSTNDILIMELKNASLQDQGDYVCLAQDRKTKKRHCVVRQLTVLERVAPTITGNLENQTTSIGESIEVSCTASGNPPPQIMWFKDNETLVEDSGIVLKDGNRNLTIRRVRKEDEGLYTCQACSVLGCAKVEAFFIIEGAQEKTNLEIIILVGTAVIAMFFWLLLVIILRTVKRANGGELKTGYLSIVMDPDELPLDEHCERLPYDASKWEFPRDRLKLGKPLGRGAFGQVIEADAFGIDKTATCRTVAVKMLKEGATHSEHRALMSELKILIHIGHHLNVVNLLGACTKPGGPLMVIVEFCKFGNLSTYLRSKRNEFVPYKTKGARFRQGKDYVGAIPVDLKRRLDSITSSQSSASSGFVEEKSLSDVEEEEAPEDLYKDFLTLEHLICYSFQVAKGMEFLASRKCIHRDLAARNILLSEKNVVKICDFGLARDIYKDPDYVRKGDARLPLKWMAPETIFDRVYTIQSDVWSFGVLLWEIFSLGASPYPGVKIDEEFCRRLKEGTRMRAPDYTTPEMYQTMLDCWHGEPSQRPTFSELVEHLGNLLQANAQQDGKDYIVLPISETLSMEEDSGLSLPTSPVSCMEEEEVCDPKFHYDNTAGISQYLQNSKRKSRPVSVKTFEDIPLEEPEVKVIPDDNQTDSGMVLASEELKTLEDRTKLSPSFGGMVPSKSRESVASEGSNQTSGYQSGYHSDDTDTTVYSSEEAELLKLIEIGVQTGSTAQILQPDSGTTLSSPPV

Cc1ccc2cc(-c3n[nH]c4ccc(NC5CCN(Cc6ccccc6)CC5)cc34)[nH]c2c1
residual activity [1]: 64%
residual activity [2]: 1%
inhibition [3]: 42%
residual activity [4]: 78%
inhibition [5]: 76%
residual activity [6]: 0%
residual activity [7]: 5%
residual activity [8]: 100%
residual activity [9]: 93%
residual activity [10]: 78%
residual activity [11]: 10%
residual activity [12]: 28%
residual activity [13]: 61%
residual activity [14]: -2%
residual activity [15]: 86%
residual activity [16]: 106%
residual activity [17]: 105%
residual activity [18]: 10%
residual activity [19]: 6%
residual activity [20]: 45%
residual activity [21]: 30%
residual activity [22]: 21%

Cc1ccc2cc(-c3n[nH]c4ccc(NC5CCNC5)cc34)[nH]c2c1 (centres undefined)
residual activity [1]: 39%
residual activity [2]: 0%
inhibition [3]: 34%
residual activity [4]: 44%
inhibition [5]: 73%
residual activity [6]: 1%
residual activity [7]: 24%
residual activity [8]: 108%
residual activity [9]: 93%
residual activity [10]: 53%
residual activity [11]: -1%
residual activity [12]: 94%
residual activity [13]: 15%
residual activity [14]: 2%
residual activity [15]: 69%
residual activity [16]: 100%
residual activity [17]: 107%
residual activity [18]: 8%
residual activity [19]: 23%
residual activity [20]: 74%
residual activity [21]: 1%
residual activity [22]: 5%
